Test results published in ChEMBL document CHEMBL1143652, “Joys of molecules. 2. Endeavors in chemical biology and medicinal chemistry” (J Med Chem, 2005).
pIC50: −log10 of the molar value. In brackets after ≈: the same amount, converted by molar mass.

Experiments:
Staphylococcus aureus [1] = assay: Minimum inhibitory concentration against methicillin resistant Staphylococcus aureus (MRSA); range is 3-12 ug/mL; assay type: functional
Bacteria = assay: Minimum inhibitory concentration against bacterial strains; assay type: functional
[2] = target: T1, Mycothiol S-conjugate amidase (Mycobacterium tuberculosis, UniProt P9WJN1); assay: Inhibition of Mycobacterium tuberculosis detoxification enzyme mycothiol-S-conjugate amidase (MCA)
T1 sequence (P9WJN1 whole entry): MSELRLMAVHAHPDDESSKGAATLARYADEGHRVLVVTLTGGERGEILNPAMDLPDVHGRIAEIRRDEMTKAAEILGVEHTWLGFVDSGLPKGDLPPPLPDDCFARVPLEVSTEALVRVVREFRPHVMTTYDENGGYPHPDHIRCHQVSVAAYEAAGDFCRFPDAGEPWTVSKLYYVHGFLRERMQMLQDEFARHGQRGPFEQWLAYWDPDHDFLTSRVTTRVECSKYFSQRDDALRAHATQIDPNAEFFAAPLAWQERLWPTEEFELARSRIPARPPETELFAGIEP

[3] = In vitro cytotoxicity against leukemia P-388 tumor cells; assay type: functional, cell-based; conditions: Mus musculus, P388
Enterococcus faecium = assay: Minimum inhibitory concentration against vancomycin resistant Enterococcus faecium; assay type: functional
Protein kinase C (PKC) = assay: Inhibitory activity against protein kinase C; assay type: protein assay
[4] = target: cAMP-dependent protein kinase (PKA) (Homo sapiens, UniProt P22694+P17612+P22612); assay: Inhibitory constant against the protein kinase A; assay type: protein assay
Felis catus = species: Felis catus; assay: Inhibition of LTC4 and LTD4 production in cat lung at 5 mM; assay type: functional
MOLT-4 [5] = assay: Inhibitory concentration against MOLT-4 human T-cells; 10e-12; assay type: functional, cell-based
MOLT-4 [6] = assay: Inhibitory concentration against MOLT-4 human T-cells; assay type: functional, cell-based
[7] = target: Tubulin beta-4B chain (Homo sapiens) (UniProt P68371); assay: (§1) Tubulin polymerization at a concentration of 100 uM incubated for 90 minutes; assay type: functional
Tubulin beta-4B chain (Homo sapiens), sequence (P68371 whole entry): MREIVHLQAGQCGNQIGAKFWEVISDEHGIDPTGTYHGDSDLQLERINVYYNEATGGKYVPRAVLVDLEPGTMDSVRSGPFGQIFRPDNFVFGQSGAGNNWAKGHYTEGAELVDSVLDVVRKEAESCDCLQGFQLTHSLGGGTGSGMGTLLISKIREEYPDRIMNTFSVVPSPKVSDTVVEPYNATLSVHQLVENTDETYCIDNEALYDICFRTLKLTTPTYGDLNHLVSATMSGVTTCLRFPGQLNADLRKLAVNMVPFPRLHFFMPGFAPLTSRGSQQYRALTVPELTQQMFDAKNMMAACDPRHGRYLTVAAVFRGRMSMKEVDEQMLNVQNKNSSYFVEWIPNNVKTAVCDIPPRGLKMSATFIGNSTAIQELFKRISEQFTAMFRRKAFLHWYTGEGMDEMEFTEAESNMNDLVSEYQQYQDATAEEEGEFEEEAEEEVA
How it was run: (§2)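 Tubulin polymerization was read as percent polymerization, with test drug at 100 µM and a 90 min incubation.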

1A9 [8] = assay: Inhibition concentration against human ovarian 1A9 tumor cells; assay type: functional, cell-based
[9] = target: Tubulin beta-4B chain (Homo sapiens) (UniProt P68371); assay: as §1; how it was run: as §2
[10] = target: Polyunsaturated fatty acid 5-lipoxygenase (Homo sapiens) (UniProt P09917); assay: Inhibitory concentration against 5-lipoxygenase
Polyunsaturated fatty acid 5-lipoxygenase (Homo sapiens), sequence (P09917 whole entry): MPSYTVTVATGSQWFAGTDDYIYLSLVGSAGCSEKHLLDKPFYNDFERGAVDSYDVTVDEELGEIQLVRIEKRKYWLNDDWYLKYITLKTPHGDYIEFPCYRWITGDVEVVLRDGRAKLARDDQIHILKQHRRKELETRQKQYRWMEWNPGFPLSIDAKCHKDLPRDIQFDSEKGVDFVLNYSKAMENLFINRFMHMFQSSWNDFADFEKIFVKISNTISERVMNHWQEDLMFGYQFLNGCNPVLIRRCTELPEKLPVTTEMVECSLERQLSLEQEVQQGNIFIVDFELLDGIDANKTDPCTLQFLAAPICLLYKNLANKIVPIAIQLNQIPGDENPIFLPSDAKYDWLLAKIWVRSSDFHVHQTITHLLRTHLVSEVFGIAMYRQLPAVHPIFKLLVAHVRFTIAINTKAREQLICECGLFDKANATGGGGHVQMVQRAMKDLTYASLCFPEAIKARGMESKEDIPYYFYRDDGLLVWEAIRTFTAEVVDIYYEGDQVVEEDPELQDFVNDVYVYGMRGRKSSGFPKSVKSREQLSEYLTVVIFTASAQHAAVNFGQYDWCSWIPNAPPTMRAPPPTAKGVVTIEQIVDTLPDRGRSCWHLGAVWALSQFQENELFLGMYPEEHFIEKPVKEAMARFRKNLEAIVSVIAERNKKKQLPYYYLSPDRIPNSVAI

1A9 [11] = assay: Inhibitory concentration against human 1A9 ovarian carcinoma cells; assay type: functional, cell-based
1A9 [12] = assay: Cytotoxicity against 1A9 ovarian cancer cells; assay type: functional, cell-based; conditions: Homo sapiens
Staphylococcus aureus [13] = assay: Minimum inhibitory concentration against methicillin resistant Staphylococcus aureus (MRSA); assay type: functional
KB 3-1 [14] = assay: Cytotoxicity against KB-31 human epidermoid cancer cells; assay type: functional, cell-based
KB 3-1 [15] = assay: Cytotoxicity against KB3-1 human epidermoid cancer cells; assay type: functional, cell-based
[16] = Antiproliferation activity against cancer cell lines by mixed-lymphocyte-reaction proliferation assay; assay type: functional, cell-based; conditions: Homo sapiens
[17] = Staphylococcus aureus, read-out: MIC

With `CC1(C)C=Cc2cccc(/C=C(/C#N)c3ccc(O)cc3)c2O1` the MIC (Staphylococcus aureus [1]) was 12 µg/mL (≈ 39.6 µM) and the MIC (Staphylococcus aureus [1]; [17]) was 12 µg/mL (≈ 39.6 µM).
Work on `O=C(NCCSSc1ccc(F)cc1)/C(Cc1cccc(Br)c1)=N/O` yielded an MIC (Bacteria) of 0.11 ug m/L and a pIC50 [2] of 4.05.
`COC(=O)[C@]1(O)C(=O)c2c(cc(C)c(Br)c2O)[C@H]2[C@@H](C(C)C)CC[C@]21C` [HAMIGERAN A] showed a pIC50 [3] of 4.50.
Work on `CC1OC(OC2C(Oc3c4cc5cc3Oc3ccc(cc3Cl)[C@H](O)[C@H]3NC(=O)[C@@H](NC(=O)[C@H]5NC(=O)[C@@H](CC(N)=O)NC(=O)[C@@H](NC(=O)[C@@H](N)CO)[C@@H](O)c5ccc(c(Cl)c5)O4)c4ccc(O)c(c4)-c4c(O)cc(O)cc4[C@H](C(=O)NCC(=O)O)NC3=O)OC(CO)C(O)C2O)CC(C)(NCc2cccc(OCC/C=C\COc3cccc(CNC4(C)CC(OC5C(Oc6c7cc8cc6Oc6ccc(cc6Cl)[C@@H](O)[C@@H](NC(=O)[C@H](N)CO)C(=O)N[C@@H](CC(N)=O)C(=O)N[C@H]8C(=O)N[C@H]6C(=O)N[C@H](C(=O)N[C@H](C(=O)NCC(=O)O)c8cc(O)cc(O)c8-c8cc6ccc8O)[C@H](O)c6ccc(c(Cl)c6)O7)OC(CO)C(O)C5O)OC(C)C4O)c3)c2)C1O` (some centres undefined) yielded an MIC (Enterococcus faecium) of 0.25 µg/mL (≈ 0.0779 µM).
Work on `O=C(N[C@@H]1CNCCC[C@H]1OC(=O)c1ccc(C(=O)c2c(O)cccc2C(=O)O)cc1)c1ccc(O)cc1` yielded a Ki (Protein kinase C (PKC)) of 0.08 µM and a Ki [4] of 0.0034 µM.
`CCCCC/C=C\C/C=C\C/C=C\C1(/C=C\CCCC(=O)O)CC1` showed an Inhibition (Felis catus) of 8%.
With `COC(=O)N/C(C)=C1/C(=C/CSSSC)[C@@](O)(CC=O)C#C/C=C\C#C[C@@H]1O` the pIC50 (MOLT-4 [5]) was 11.92 and the pIC50 (MOLT-4 [6]) was 11.92.
Compound `Nc1ccc(SSCCNC(=O)/C(Cc2cccc(Br)c2)=N/O)cc1` has an MIC (Bacteria) of 0.09 ug m/L and a pIC50 [2] of 3.73.
In the case of `CCCOC(=O)/C1=C/[C@@H]2[C@@H](C(C)C)CC=C(C)[C@@H]2C[C@H](OC(=O)/C=C/c2cn(C)cn2)[C@]2(C)C=C[C@@]1(OC)O2`, the TP [7] was 69%, the pIC50 (1A9 [8]) was 8.52 and the TP [9] was 69%.
Compound `CCCCC/C=C/C\C=C/C=C/C=C/[C@@H]1C[C@H]1CCCC(=O)OC` has an ID50 [10] of 6 µM.
In the case of `COC(=O)/C1=C/[C@@H]2[C@@H](C(C)C)CC=C(C)[C@@H]2C[C@H](OC(=O)/C=C/c2cn(C)cn2)[C@]2(C)C=C[C@@]1(O)O2` [SARCODICTYIN A], the TP [7] was 67%, the pIC50 (1A9 [8]) was 6.47 and the TP [9] was 67%.
`COCn1c(Cl)c2c3c(cccc31)-c1cccc3c1OC[C@@]3(c1ccccc1)c1oc(C)nc1-c1nc(Cl)c-2o1` gave a pIC50 (1A9 [11]) of 5.44.
`CCCCC/C=C\C\C=C/C=C/C=C/[C@@H]1C[C@H]1CCCC(=O)O` showed an ID50 [10] of 44 µM.
For `COC[C@@H](C[C@H]1O[C@@](O)([C@H](O)[C@@H]2C[C@H](OC)[C@@H](O)CC/C=C(C)/C=C/[C@@H](O[C@@H]3O[C@@H](C)[C@H](OC)[C@@H](O)[C@@H]3O)[C@H](C)/C=C(C)/C=C(C)/C=C(\C)C(=O)O2)[C@H](C)[C@@H](O)[C@H]1C)OC1C[C@](C)(O)[C@@H](O[C@H]2C[C@@H](OC)[C@H](O)[C@@H](C)O2)[C@H](C)O1` (some centres undefined) [APOPTOLIDIN], the pIC50 (1A9 [11]) was 3.62.
With `CNC(=O)/C1=C/[C@@H]2[C@@H](C(C)C)CC=C(C)[C@@H]2C[C@H](OC(=O)/C=C/c2cn(C)cn2)[C@]2(C)C=C[C@@]1(OC)O2` the TP [7] was 52%, the pIC50 (1A9 [8]) was 7.35 and the TP [9] was 52%.
In the case of `COC1(OC)C2=C(OC(C)(C)C=C2)C(=O)[C@@H](OC(=O)C2=C[C@]3(OC)C[C@H]4C(C)(C)OC(CC=C(C)C)(C3=O)[C@]24O)[C@@H]1CC=C(C)C`, the pIC50 (1A9 [12]) was 5.05.
With `CC1(C)C=Cc2cc(-c3ccco3)cc(/C=C(/C#N)c3ccc(O)cc3)c2O1` the MIC (Staphylococcus aureus [13]) was 2 µg/mL (≈ 5.41 µM) and the MIC (Staphylococcus aureus [13]; [17]) was 2 µg/mL (≈ 5.41 µM).
With `CCOC(=O)/C1=C/[C@@H]2[C@@H](C(C)C)CC=C(C)[C@@H]2C[C@H](OC(=O)/C=C/c2cn(C)cn2)[C@]2(C)C=C[C@@]1(OC)O2` the TP [7] was 46%, the pIC50 (1A9 [8]) was 8.70 and the TP [9] was 46%.
Work on `CC(C)=CCc1c2c(c(O)c3c1O[C@]14C(=C[C@@H]5C[C@H]1C(C)(C)OC4(CC=C(C)C)C5=O)C3=O)C=CC(C)(CCC(C)C)O2` (some centres undefined) yielded a pIC50 (KB 3-1 [14]) of 5.22 and a pIC50 (KB 3-1 [15]) of 5.22.
With `CCCCC/C=C\C/C=C\C1(/C=C\C2(/C=C\CCCC(=O)O)CC2)CC1` the Inhibition (Felis catus) was 5%.
Compound `CCCCC/C=C\C1(/C=C\C2(/C=C\C3(/C=C\CCCC(=O)O)CC3)CC2)CC1` has an Inhibition (Felis catus) of 10%.
Compound `CCOC(=O)c1c(OCC)cc(C)cc1[C@H]1[C@@H](C(C)C)CC[C@@]1(C)C(=O)OCC` has a pIC50 [3] of 4.27.
`O=C(N[C@@H]1CNCCC[C@H]1OC(=O)c1cc(O)c(C(=O)c2ccccc2C(=O)O)c(O)c1)c1ccc(O)cc1` gave a Ki (Protein kinase C (PKC)) of 0.64 µM and a Ki [4] of 0.0039 µM.
In the case of `CCNC1COC(OC2C(O[C@H]3C#C/C=C\C#C[C@@](C)(O)C(=C/CSC(C)=O)/C3=C(\NC(=O)OC)C(C)=O)OC(C)C(NOC3CC(O)C(SC(=O)c4c(C)c(I)c(OC5OC(C)C(O)C(OC)C5O)c(OC)c4OC)C(C)O3)C2O)CC1OC` (some centres undefined), the pIC50 (MOLT-4 [5]) was > 12.00 and the pIC50 (MOLT-4 [6]) was > 11.00.
In the case of `Cc1cc(O)c2c(c1)[C@H]1[C@@H](C(C)C)CC[C@@]1(C)C(=O)C2=O`, the pIC50 [3] was 4.86.
With `O=C(NCCSSc1ccc(F)cc1)/C(Cc1cc(F)cc(F)c1)=N/O` the MIC (Bacteria) was 0.46 ug m/L and the pIC50 [2] was 2.57.
Compound `CC(C)=CCCC1(C)C=Cc2c(O)c3c(c(CC=C(C)C)c2O1)O[C@]12C(=CC4C[C@H]1C(C)(C)OC2(CC=C(C)C)C4=O)C3=O` (some centres undefined) [GAMBOGIN] has a pIC50 (KB 3-1 [14]) of 5.03 and a pIC50 (KB 3-1 [15]) of 5.03.
`COC1=C(CC=C(C)C)[C@]2(OC(=O)C3=C[C@]4(OC)C[C@H]5C(C)(C)OC(CC=C(C)C)(C4=O)[C@]35O2)C(=O)C2=C1C=CC(C)(C)O2` gave a pIC50 (1A9 [12]) of 5.30.
In the case of `CCOC(=O)/C1=C/[C@@H]2[C@@H](C(C)C)CC=C(C)[C@@H]2C[C@H](OC(=O)/C=C/c2cn(C)cn2)[C@]2(C)C=C[C@@]1(O)O2` [SARCODICTYIN B], the TP [7] was 71%, the pIC50 (1A9 [8]) was 8.70 and the TP [9] was 71%.
`Nc1ccc(SSCCNC(=O)/C(Cc2ccc(O)c(Cl)c2)=N/O)cc1` gave an MIC (Bacteria) of 1.23 ug m/L and a pIC50 [2] of 4.46.
For `C=CCO[C@@H]1[C@H](OC[C@H](NC(=O)[C@H](O)CC/C=C\CCCC[C@@H]2C[C@@H]2CCCCCCCCCC)[C@H](O)CCCCCCC[C@@H]2C[C@@H]2CCCCCCCCCC)O[C@@H](CO)[C@@H](O)[C@@H]1O`, the pIC50 [16] was 5.15.
In the case of `CO[C@@]12C=C3C(=O)O[C@]4(O[C@]35[C@@H](C1)C(C)(C)OC5(CC=C(C)C)C2=O)C(=O)C1=C(C=CC(C)(C)O1)C(=O)C4CC=C(C)C` (some centres undefined) [1-O-METHYLLATERIFLORONE], the pIC50 (1A9 [12]) was 4.60.
In the case of `CC(C)=CCc1c2c(c(O)c3c1O[C@]14C(=C[C@@H]5C[C@H]1C(C)(C)OC4(CC=C(C)C)C5=O)C3=O)C=CC(C)(C)O2`, the pIC50 (KB 3-1 [14]) was 5.08 and the pIC50 (KB 3-1 [15]) was 5.08.
In the case of `CCCCCCCCCC[C@H]1C[C@H]1CCCC/C=C\CC[C@@H](O)C(=O)N[C@@H](CO[C@@H]1O[C@@H](CO)[C@@H](O)[C@H](O)[C@@H]1O)[C@@H](CCCCCCC[C@@H]1C[C@@H]1CCCCCCCCCC)OC=C(C)C`, the pIC50 [16] was 4.55.
`Cc1cc2c(c(O)c1Br)C(=O)C(=O)[C@]1(C)CC[C@H](C(C)C)[C@H]21` [HAMIGERAN B] showed a pIC50 [3] of 4.87.
In the case of `CC(C)C[C@H]1NC(=O)[C@H](Cc2ccccc2)NC(=O)CNC(=O)[C@H](C)NC(=O)[C@H](Cc2ccc(O)cc2)NC(=O)/C=C\c2ccccc2OCOC1=O`, the MIC (Enterococcus faecium) was 0.25 µg/mL (≈ 0.343 µM).
